Experimental data published in ChEMBL document CHEMBL1154956, “Stereospecific synthesis of oximes and oxime ethers of 3-azabicycles: A SAR study towards antimicrobial agents” (2010).
Values after ≈ are worked out from the molar mass of the structure shown.

Key:
Type in all cases: functional
[1] = system: Pseudomonas aeruginosa; assay: Antibacterial activity against Pseudomonas aeruginosa by NCCLS broth microdilution method
[2] = system: Candida parapsilosis; assay: Antifungal activity against Candida parapsilosis by NCCLS broth microdilution method
In short: (§1)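 MIC90 was taken as the lowest concentration that inhibited 90% of pathogen growth after incubation, reported in μg/mL. Broth dilution followed the NCCLS reference standards: M27-A for yeasts and the proposed standard for conidium-forming filamentous fungi. Fluconazole was the reference drug.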

[3] = system: Klebsiella pneumoniae; assay: Antibacterial activity against Klebsiella pneumoniae by NCCLS broth microdilution method
[4] = system: Staphylococcus aureus; assay: Antibacterial activity against Staphylococcus aureus by NCCLS broth microdilution method
[5] = system: Aspergillus niger; assay: Antifungal activity against Aspergillus niger by NCCLS broth microdilution method; in short: as §1
[6] = system: Cryptococcus neoformans; assay: Antifungal activity against Cryptococcus neoformans by NCCLS broth microdilution method; in short: as §1
[7] = system: Bacillus subtilis; assay: Antibacterial activity against Bacillus subtilis by NCCLS broth microdilution method
[8] = system: Candida albicans; assay: Antifungal activity against Candida albicans by NCCLS broth microdilution method; in short: as §1
[9] = Pseudomonas aeruginosa, read-out: MIC90
[10] = Lodderomyces parapsilosis, read-out: MIC90
[11] = Klebsiella pneumoniae, read-out: MIC90
[12] = Staphylococcus aureus, read-out: MIC90
[13] = Aspergillus niger, read-out: MIC90
[14] = Cryptococcus neoformans, read-out: MIC90
[15] = Bacillus subtilis, read-out: MIC90
[16] = Candida albicans, read-out: MIC90

COc1ccccc1C1NC(c2ccccc2OC)C2(C)CCCC1/C2=N\O (centres undefined)
MIC90 [1, 9]: 128 µg/mL (≈ 336 µM) | MIC90 [2, 10]: 128 µg/mL (≈ 336 µM) | MIC90 [3, 11]: 128 µg/mL (≈ 336 µM) | MIC90 [4, 12]: 64 µg/mL (≈ 168 µM) | MIC90 [5, 13]: 128 µg/mL (≈ 336 µM) | MIC90 [6, 14]: 64 µg/mL (≈ 168 µM) | MIC90 [7, 15]: 64 µg/mL (≈ 168 µM) | MIC90 [8, 16]: > 128 µg/mL

CO/N=C1\C2CCCC1(C)C(c1ccc(Br)cc1)NC2c1ccc(Br)cc1 (centres undefined)
MIC90 [1, 9]: > 128 µg/mL | MIC90 [2, 10]: 128 µg/mL (≈ 260 µM) | MIC90 [3, 11]: 32 µg/mL (≈ 65 µM) | MIC90 [4, 12]: 32 µg/mL (≈ 65 µM) | MIC90 [5, 13]: 32 µg/mL (≈ 65 µM) | MIC90 [6, 14]: 64 µg/mL (≈ 130 µM) | MIC90 [7, 15]: 64 µg/mL (≈ 130 µM) | MIC90 [8, 16]: 64 µg/mL (≈ 130 µM)

Cc1ccccc1C1NC(c2ccccc2C)C2(C)CCCC1/C2=N\O (centres undefined)
MIC90 [1, 9]: > 128 µg/mL | MIC90 [2, 10]: > 128 µg/mL | MIC90 [3, 11]: 128 µg/mL (≈ 367 µM) | MIC90 [4, 12]: 128 µg/mL (≈ 367 µM) | MIC90 [5, 13]: 64 µg/mL (≈ 184 µM) | MIC90 [6, 14]: > 128 µg/mL | MIC90 [7, 15]: 64 µg/mL (≈ 184 µM) | MIC90 [8, 16]: 128 µg/mL (≈ 367 µM)

CC1CC2C(=NO)C(C1)C(c1cccc(F)c1)NC2c1cccc(F)c1 (stereo in doubt; 50b)
MIC90 [1]: 32 µg/mL (≈ 89.8 µM) | MIC90 [2]: 32 µg/mL (≈ 89.8 µM) | MIC90 [3]: 64 µg/mL (≈ 180 µM) | MIC90 [4]: 32 µg/mL (≈ 89.8 µM) | MIC90 [5]: 32 µg/mL (≈ 89.8 µM) | MIC90 [6]: 64 µg/mL (≈ 180 µM) | MIC90 [7]: >128 µg/mL | MIC90 [8]: 64 µg/mL (≈ 180 µM)

CO/N=C1\C2CCCC1(C)C(c1ccccc1)NC2c1ccccc1 (centres undefined)
MIC90 [1, 9]: > 128 µg/mL | MIC90 [2, 10]: > 128 µg/mL | MIC90 [3, 11]: 128 µg/mL (≈ 383 µM) | MIC90 [4, 12]: 64 µg/mL (≈ 191 µM) | MIC90 [5, 13]: > 128 µg/mL | MIC90 [6, 14]: > 128 µg/mL | MIC90 [7, 15]: > 128 µg/mL | MIC90 [8, 16]: 128 µg/mL (≈ 383 µM)

CON=C1C2CC(C)CC1C(c1ccccc1F)NC2c1ccccc1F (stereo in doubt; 55a)
MIC90 [1]: 8 µg/mL (≈ 21.6 µM) | MIC90 [2]: 32 µg/mL (≈ 86.4 µM) | MIC90 [3]: 2 µg/mL (≈ 5.4 µM) | MIC90 [4]: 2 µg/mL (≈ 5.4 µM) | MIC90 [5]: 16 µg/mL (≈ 43.2 µM) | MIC90 [6]: 16 µg/mL (≈ 43.2 µM) | MIC90 [7, 15]: 4 µg/mL (≈ 10.8 µM) | MIC90 [8]: 8 µg/mL (≈ 21.6 µM)

CON=C1C2CC(C)CC1C(c1ccc(Cl)cc1)NC2c1ccc(Cl)cc1 (centres undefined)
MIC90 [1, 9]: 32 µg/mL (≈ 79.3 µM) | MIC90 [2, 10]: 16 µg/mL (≈ 39.7 µM) | MIC90 [3, 11]: 8 µg/mL (≈ 19.8 µM) | MIC90 [4, 12]: 16 µg/mL (≈ 39.7 µM) | MIC90 [5, 13]: 64 µg/mL (≈ 159 µM) | MIC90 [6, 14]: 16 µg/mL (≈ 39.7 µM) | MIC90 [7, 15]: 16 µg/mL (≈ 39.7 µM) | MIC90 [8, 16]: 32 µg/mL (≈ 79.3 µM)

CO/N=C1\C2CCCC1(C)C(c1cccc(F)c1)NC2c1cccc(F)c1 (centres undefined)
MIC90 [1, 9]: 32 µg/mL (≈ 86.4 µM) | MIC90 [2, 10]: 64 µg/mL (≈ 173 µM) | MIC90 [3, 11]: 32 µg/mL (≈ 86.4 µM) | MIC90 [4, 12]: 16 µg/mL (≈ 43.2 µM) | MIC90 [5, 13]: 64 µg/mL (≈ 173 µM) | MIC90 [6, 14]: 128 µg/mL (≈ 346 µM) | MIC90 [7, 15]: 128 µg/mL (≈ 346 µM) | MIC90 [8, 16]: 16 µg/mL (≈ 43.2 µM)

CON=C1C2CC(C)CC1C(c1ccccc1Cl)NC2c1ccccc1Cl (stereo in doubt; 58a)
MIC90 [1]: 4 µg/mL (≈ 9.92 µM) | MIC90 [2]: 16 µg/mL (≈ 39.7 µM) | MIC90 [3]: 4 µg/mL (≈ 9.92 µM) | MIC90 [4, 12]: 4 µg/mL (≈ 9.92 µM) | MIC90 [5]: 32 µg/mL (≈ 79.3 µM) | MIC90 [6]: 16 µg/mL (≈ 39.7 µM) | MIC90 [7]: 8 µg/mL (≈ 19.8 µM) | MIC90 [8, 16]: 8 µg/mL (≈ 19.8 µM)

OC(Cn1cncn1)(Cn1cncn1)c1ccc(F)cc1F [FLUCONAZOLE]
MIC90 [2, 10]: 2 µg/mL (≈ 6.53 µM) | MIC90 [5, 13]: 4 µg/mL (≈ 13.1 µM) | MIC90 [6, 14]: 2 µg/mL (≈ 6.53 µM) | MIC90 [8, 16]: 1 µg/mL (≈ 3.27 µM)

CC1CC2C(=NO)C(C1)C(c1cccc(Cl)c1)NC2c1cccc(Cl)c1 (centres undefined)
MIC90 [1, 9]: 64 µg/mL (≈ 164 µM) | MIC90 [2, 10]: 128 µg/mL (≈ 329 µM) | MIC90 [3, 11]: 32 µg/mL (≈ 82.2 µM) | MIC90 [4, 12]: 64 µg/mL (≈ 164 µM) | MIC90 [5, 13]: 64 µg/mL (≈ 164 µM) | MIC90 [6, 14]: > 128 µg/mL | MIC90 [7, 15]: 32 µg/mL (≈ 82.2 µM) | MIC90 [8, 16]: 64 µg/mL (≈ 164 µM)

CC12CCCC(/C1=N\O)C(c1ccccc1)NC2c1ccccc1 (centres undefined)
MIC90 [1, 9]: > 128 µg/mL | MIC90 [2, 10]: > 128 µg/mL | MIC90 [3, 11]: > 128 µg/mL | MIC90 [4, 12]: 128 µg/mL (≈ 399 µM) | MIC90 [5, 13]: > 128 µg/mL | MIC90 [6, 14]: > 128 µg/mL | MIC90 [7, 15]: > 128 µg/mL | MIC90 [8, 16]: > 128 µg/mL

CC1CC2C(=NO)C(C1)C(c1ccccc1F)NC2c1ccccc1F (stereo in doubt; 49a)
MIC90 [1]: 32 µg/mL (≈ 89.8 µM) | MIC90 [2]: 128 µg/mL (≈ 359 µM) | MIC90 [3]: 16 µg/mL (≈ 44.9 µM) | MIC90 [4]: 8 µg/mL (≈ 22.4 µM) | MIC90 [5]: 64 µg/mL (≈ 180 µM) | MIC90 [6]: 64 µg/mL (≈ 180 µM) | MIC90 [7, 15]: 16 µg/mL (≈ 44.9 µM) | MIC90 [8]: 64 µg/mL (≈ 180 µM)

GENTAMICIN
MIC90 [1]: 16 µg/mL | MIC90 [3]: 2 µg/mL | MIC90 [4]: 4 µg/mL | MIC90 [7]: 16 µg/mL
